Measurements: ChEMBL document CHEMBL1129647, “Targeting delavirdine/atevirdine resistant HIV-1: identification of (alkylamino)piperidine-containing bis(heteroaryl)piperazines as broad spectrum HIV-1 reverse transcriptase inhibitors” (J Med Chem, 1996)

Assays:
[1] = Clearance at an iv dose of 15.6 mg/Kg and po dose of 31.2 mg/Kg; type: ADME, organism-based; settings: rat, in vivo
Outline: (§1)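 Male Sprague-Dawley rats, fasted, dosed iv and po in a crossover design with a 1 week washout between treatments (N = 3). Compound was given as a solution in propylene glycol/water (80/20, v/v) acidified with a molar excess of methanesulfonic acid. Values are the iv clearance and the absolute oral bioavailability.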

[2] = Bioavailability at an iv dose of 15.6 mg/Kg and po dose of 31.2 mg/Kg; type: ADME, organism-based; settings: rat, in vivo, read-out: Bioavailabiility; outline: as §1
[3] = target: T1, Human immunodeficiency virus type 1 reverse transcriptase (Human immunodeficiency virus 1, UniProt Q72547, P236L)
[4] = target: T2, Human immunodeficiency virus type 1 reverse transcriptase (Human immunodeficiency virus 1, UniProt Q72547, Y181C)
[5] = target: T3, Human immunodeficiency virus type 1 reverse transcriptase (Human immunodeficiency virus 1, UniProt Q72547)
[6] = Clearance at an iv dose of 15 mg/Kg and po dose of 30 mg/Kg; type: ADME, organism-based; settings: in vivo; outline: as §1
[7] = Bioavailability (dose 15 mg/kg i.v. and 30 mg/kg p.o.); type: ADME, organism-based; settings: in vivo, po; outline: as §1
[8] = test system: Human immunodeficiency virus 1; assay: Concentration required to inhibit P24 production by 90% against L-697661 of HIV-1 IIIB (Y181C); type: functional
[9] = test system: Human immunodeficiency virus 1; assay: Concentration required to inhibit P24 production by 90% against U-90,152 of HIV-1 IIIB (L100I, M230L); type: functional
[10] = test system: Human immunodeficiency virus 1; assay: Concentration required to inhibit P24 production by 90% against U-90,152 of HIV-1 MF (P236L); type: functional
[11] = Clearance at an iv dose of 15 mg/Kg and po dose of 30.2 mg/Kg; type: ADME, organism-based; settings: rat, in vivo; outline: as §1
[12] = Bioavailability at an iv dose of 15 mg/Kg and po dose of 30.2 mg/Kg; type: ADME, organism-based; settings: rat, in vivo, read-out: Bioavailabiility; outline: as §1
[13] = Bioavailability at an iv dose of 16 mg/Kg and po dose of 35 mg/Kg; type: ADME, organism-based; settings: rat, in vivo, read-out: Bioavailabiility; outline: as §1
[14] = Clearance at an iv dose of 16 mg/Kg and po dose of 35 mg/Kg; type: ADME, organism-based; settings: rat, in vivo; outline: as §1
[15] = test system: Human immunodeficiency virus 1; assay: In vitro inhibition of recombinant HIV-1 IIIB mutant P236L; type: functional, organism-based
[16] = test system: Human immunodeficiency virus 1; assay: In vitro inhibition of recombinant HIV-1 IIIB mutant Y181C; type: functional, organism-based
[17] = target: T1, Human immunodeficiency virus type 1 reverse transcriptase; assay: Compound was tested for inhibition of HIV-1 P236L reverse transcriptase using dTTP as substrate
[18] = target: T1, Human immunodeficiency virus type 1 reverse transcriptase; assay: Compound was tested for inhibition of HIV-1 P236L reverse transcriptase using poly(rA)300:oligo(dT)10 as substrate
[19] = target: T3, Human immunodeficiency virus type 1 reverse transcriptase; assay: Compound was tested for inhibition of HIV-1 WT reverse transcriptase using dTTP as substrate
[20] = target: T3, Human immunodeficiency virus type 1 reverse transcriptase; assay: Compound was tested for inhibition of HIV-1 WT reverse transcriptase using poly(rA)300:oligo(dT)10 as substrate
[21] = target: T2, Human immunodeficiency virus type 1 reverse transcriptase; assay: Compound was tested for inhibition of HIV-1 Y181C cell line using poly(rA)300:oligo(dT)10 as substrate
Outline: (§2)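 Kinetic inhibition study on homodimeric recombinant HIV-1 RTs (WT, P236L, Y181C), varying dTTP or poly(rA):(dT)10 template:primer. Base assay: 28 °C, 10 min, pH 8.3 Tris-HCl, 10 mM MgCl2, 60 mM NaCl, 2 mM DTT, 0.05% NP-40, [3H]TTP incorporation. TCA-precipitated product collected on glass fibre filters and counted. Ki values derived.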

[22] = test system: Human immunodeficiency virus 1; assay: In vitro inhibition of recombinant HIV-1 IIIB mutant WT; type: functional, organism-based
[23] = target: T2, Human immunodeficiency virus type 1 reverse transcriptase; assay: Compound was tested for inhibition of HIV-1 Y181C reverse transcriptase using dTTP as substrate
[24] = Bioavailability at an iv dose of 15 mg/Kg and po dose of 29.1 mg/Kg; type: ADME, organism-based; settings: in vivo, read-out: Bioavailabiility; outline: as §1
[25] = Clearance at an iv dose of 15 mg/Kg and po dose of 120 mg/Kg; type: ADME, organism-based; settings: in vivo; outline: as §1
[26] = Clearance at an iv dose of 15 mg/Kg and po dose of 240 mg/Kg; type: ADME, organism-based; settings: in vivo; outline: as §1
[27] = Bioavailability at an iv dose of 15 mg/Kg and po dose of 60 mg/Kg; type: ADME, organism-based; settings: in vivo, read-out: Bioavailabiility; outline: as §1
[28] = Bioavailability at an iv dose of 15 mg/Kg and po dose of 120 mg/Kg; type: ADME, organism-based; settings: in vivo, read-out: Bioavailabiility; outline: as §1
[29] = target: T3, Human immunodeficiency virus type 1 reverse transcriptase; assay: Compound was tested for inhibition of HIV-1 181C cell line using poly(rA)300:oligo(dT)10 as substrate; outline: as §2
[30] = Clearance at an iv dose of 15 mg/Kg and po dose of 60 mg/Kg; type: ADME, organism-based; settings: in vivo; outline: as §1
[31] = test system: Human immunodeficiency virus 1; assay: Concentration required to inhibit P24 production by 90% against L-697,661 of HIV-1IIIB(Y181c); type: functional
[32] = test system: Human immunodeficiency virus 1; assay: Concentration required to inhibit P24 production by 90% against U-90,152 of HIV-1 MF(P236L); type: functional
[33] = Bioavailability at an iv dose of 15.7 mg/Kg and po dose of 31.4 mg/Kg; type: ADME, organism-based; settings: rat, in vivo, read-out: Bioavailabiility; outline: as §1
[34] = Clearance at an iv dose of 15.7 mg/Kg and po dose of 31.4 mg/Kg; type: ADME, organism-based; settings: rat, in vivo; outline: as §1
[35] = Clearance at an iv dose of 12 mg/Kg and po dose of 23 mg/Kg; type: ADME, organism-based; settings: rat, in vivo; outline: as §1
[36] = Bioavailability at an iv dose of 12 mg/Kg and po dose of 23 mg/Kg; type: ADME, organism-based; settings: rat, in vivo, read-out: Bioavailabiility; outline: as §1
[37] = Clearance at an iv dose of 14 mg/Kg and po dose of 15 mg/Kg; type: ADME, organism-based; settings: rat, in vivo; outline: as §1
[38] = Bioavailability at an iv dose of 14 mg/Kg and po dose of 15 mg/Kg; type: ADME, organism-based; settings: rat, in vivo, read-out: Bioavailabiility; outline: as §1
Rattus norvegicus = assay: Bioavailability at an iv dose of 14 mg/Kg and po dose of 28 mg/Kg; type: ADME, organism-based; settings: in vivo; outline: as §1

SMILES: CC(C)Nc1ccnnc1N(C)C1CCN(C(=O)c2cc3cc(NS(C)(=O)=O)ccc3[nH]2)CC1
- clearance [1]: 40 mL/min/kg
- bioavailability [2]: 0%
- IC50 [3]: 4560 nM
- IC50 [4]: 1310 nM
- IC50 [5]: 740 nM

SMILES: CCN(c1nc(F)ccc1NC(C)(C)C)C1CCN(C(=O)c2cc3cc(NS(C)(=O)=O)ccc3[nH]2)CC1
- clearance ([6]; rat): 27 mL/min/kg
- bioavailability ([7]; rat): 17.1%
- IC90 [8]: < 30 nM
- IC90 [9]: 120 nM
- IC90 [10]: 220 nM
- IC50 [3]: 1050 nM
- IC50 [4]: 1060 nM
- IC50 [5]: 730 nM

SMILES: CC(C)Nc1cccnc1N(C)C1CCN(C(=O)c2cc3cc(NS(C)(=O)=O)ccc3[nH]2)CC1
- clearance [11]: 44 mL/min/kg
- bioavailability [12]: 4.3%
- IC90 [8]: 1000 nM

SMILES: CNC(=O)Nc1ccc2[nH]c(C(=O)N3CCC(N(C)c4ncccc4NC(C)C)CC3)cc2c1
- bioavailability [13]: 12.3%
- clearance [14]: 42 mL/min/kg
- IC50 [4]: 1600 nM
- IC50 [5]: 180 nM

SMILES: CCN(c1ncccc1NC(C)C)C1CCN(C(=O)c2cc3cc(NC(=O)N4CCN(C)CC4)ccc3[nH]2)CC1
- clearance ([6]; rat): 50 mL/min/kg
- bioavailability ([7]; rat): 21.3%
- IC90 [8]: 50 nM
- IC90 [9]: 110 nM
- IC90 [10]: 240 nM
- IC50 [3]: 180 nM
- IC50 [4]: 410 nM
- IC50 [5]: 140 nM

SMILES: CCN(c1nc(F)ccc1NC(C)(C)C)C1CCN(C(=O)c2cc3cc(NC(=O)N4CCN(C)CC4)ccc3[nH]2)CC1
- clearance [6]: 16 mL/min/kg
- bioavailability ([7]; eutheria): 42%
- IC50 [15]: 430 nM
- IC50 [16]: 790 nM
- IC90 [8]: 130 nM
- IC90 [9]: 140 nM
- IC90 [10]: 160 nM
- Ki [17]: 2020 nM
- Ki [18]: 1740 nM
- Ki [19]: 1260 nM
- Ki [20]: 1640 nM
- Ki [21]: 3030 nM
- IC50 [22]: 210 nM
- Ki [23]: 2550 nM

SMILES: CN(c1ncccc1NC(C)(C)C)C1CCN(C(=O)c2cc3cc(NS(C)(=O)=O)ccc3[nH]2)CC1
- bioavailability [24]: 44%
- IC90 [8]: 220 nM
- IC90 [9]: 830 nM
- IC90 [10]: 5400 nM

SMILES: CCN(c1ncccc1NC(C)(C)C)C1CCN(C(=O)c2cc3cc(NS(C)(=O)=O)ccc3[nH]2)CC1
- clearance [6]: 50 mL/min/kg
- bioavailability ([7]; eutheria): 14%
- clearance [25]: 50 mL/min/kg
- clearance [26]: 50 mL/min/kg
- bioavailability [27]: 42%
- bioavailability [28]: 124%
- IC50 [15]: 460 nM
- IC50 [16]: 660 nM
- IC90 [8]: 30 nM
- IC90 [9]: 80 nM
- IC90 [10]: 190 nM
- Ki [29]: 3090 nM
- Ki [17]: 1110 nM
- Ki [18]: 1600 nM
- Ki [19]: 1030 nM
- Ki [20]: 1380 nM
- IC50 [22]: 320 nM
- clearance [30]: 50 mL/min/kg
- Ki [23]: 1920 nM

SMILES: CCN(c1nc(Cl)ccc1NC(C)(C)C)C1CCN(C(=O)c2cc3cc(NS(C)(=O)=O)ccc3[nH]2)CC1
- IC90 [31]: > 300 nM
- IC90 [32]: 240 nM
- IC50 [3]: 1520 nM
- IC50 [4]: 3000 nM
- IC50 [5]: 1020 nM

SMILES: CC(C)Nc1cccnc1N(C1CC1)C1CCN(C(=O)c2cc3cc(NS(C)(=O)=O)ccc3[nH]2)CC1
- bioavailability [33]: 1.6%
- clearance [34]: 22.6 mL/min/kg
- IC50 [3]: 700 nM
- IC50 [4]: 940 nM
- IC50 [5]: 230 nM

SMILES: CCNc1cccnc1N1CCN(C(=O)c2cc3cc(OC)ccc3[nH]2)CC1.CS(=O)(=O)O [ATEVIRDINE SULPHATE]
- clearance [35]: 13 mL/min/kg
- bioavailability [36]: 75%

SMILES: CC(C)Nc1cccnc1N1CCN(C(=O)c2cc3cc(NS(C)(=O)=O)ccc3[nH]2)CC1.CS(=O)(=O)O [DELAVIRDINE MESYLATE]
- clearance [37]: 13.6 mL/min/kg
- bioavailability [38]: 64%
- Bioavailabiility (Rattus norvegicus): 169%
